Test results published in the RNAGym collection of RNA variant scans (doi:10.1126/science.aae0568).
Variants at the floor of the assay were thinned out.

B1: tRNA (parent)
chain: GUUCCGUUGGCGUAAUGGUAACGCGUCUCCCUCCUAAGGAGAAGACUGCGGGUUCGAGUCCCGUACGGAACG

Variants of: B1
Assay: yeast fitness relative to wild type (ratio to wild type); higher = fitter; tRNA-Arg(CCU), competitive growth, 37 C, YPD
Summary of the method: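 Genotype frequency changes were the basis for Darwinian fitness relative to wild type. The frequencies came from 100-nucleotide paired-end sequencing of gene amplicons from the start population and each end population of pooled yeast strains with tRNA-Arg(CCU) gene variants at the native locus. Competition ran in YPD at 37°C for 24 hours in six replicates, genotypes needed ≥ 100 starting reads, and estimates < 0.5 were set to 0.5.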

Variant	yeast fitness
C24A A43U G52A	≤ 0.5
C24A C30U A57U C62A	≤ 0.5
C24A A36G A43G A57G	≤ 0.5
C24A C29U G50A	≤ 0.5
C24A A40G C61U	≤ 0.5
C24G A40C U47A A69G	≤ 0.5
G23C U35G A42U	≤ 0.5
C24G A36U A37C C66U G67A	≤ 0.5
C24A C30U G38C G58C	≤ 0.5
C24A C33U C34A A43U C46G	≤ 0.5
C24A U26G A43C	0.516
C24A C27A U28A A70U	≤ 0.5
C24A A40G G48A C49A C61G	≤ 0.5
C24A C31U C55A C60A	≤ 0.5
C24A C34U G52A	≤ 0.5
C24A C27U C29G G44C G68C	≤ 0.5
C24A A40G C49A	≤ 0.5
C24G C27G C60U	0.8
C24A A36U G41C	≤ 0.5
C24A G25A U47C	≤ 0.5
C24G C27U U28C	≤ 0.5
C24G A36G C55A	≤ 0.5
C24G C30A	0.777
C24G A36G A65U	0.554

Variant	yeast fitness
C24G C27U C33U A45G G50C G68A	≤ 0.5
C24A G38C G48A	≤ 0.5
C24A G38C G48C	≤ 0.5
C24G A70U	0.639
C24A A36U C61A	0.509
C24A C46A G63A	0.793
C24G A43G U47A U53A G68C	≤ 0.5
C24A A42G G48C	≤ 0.5
G23U C24G C62A	≤ 0.5
C24A C31G C66A	≤ 0.5
C24A C27A A42G A69U	≤ 0.5
C24G A36C A37G A70C	≤ 0.5
C24A C31G G38C	≤ 0.5
C24A U32C C33U U54C	0.602
G23U A45G	0.579
C24A A43G G52A G58A	≤ 0.5
C24A U32C C61G	≤ 0.5
C24A C31A A65C	≤ 0.5
C24A C27G	0.571
C24A C27U	0.702
C24A A40G C49A C61G	0.53
C24G A37C U59C C62U G68U	≤ 0.5
C24A A36U A43C C55A G56A	≤ 0.5
G23U G38C A57G	≤ 0.5

Variant	yeast fitness
C24A C31U A42C G50A	≤ 0.5
C24G A42C G68A	≤ 0.5
C24G A42C A70U	0.616
C24G A42G	0.587
C24G A42C	0.63
C24G A43G U47A	≤ 0.5
G23C U64A	0.564
C24A U59G C66U A70C	0.529
C24A C30U C62U	0.511
C24A C27U U28G G68U	0.529
C24A A65C	0.725
C24A U47A	0.619
G23C U53A C55U	0.563
C24G A36U U64C	0.52
C24G C27U C33U G48A G50C G68A	≤ 0.5
C24G A42U G68A	≤ 0.5
C24A A57G	0.601
C24A A57C	≤ 0.5
G23C U59A	0.704
C24G A36G A45G C61A A70G	≤ 0.5
C24A C29U	0.643
C24A C29G A45G C62A A69C	0.52
C24G C27U C33U G50C A65G G68A	≤ 0.5
C24A C29G U35A A43C	0.929

Variant	yeast fitness
C24A C31G G51C C55U G58C	≤ 0.5
C24A U64A	0.622
C24A U64G	0.68
C24G A40G G50C C66U	≤ 0.5
C24G A36G A40C	≤ 0.5
C24A C29G U35A A57U	0.515
C24A G41C G48A	0.625
C24A C29G U35G A36C	≤ 0.5
C24A C27U U28G	0.511
C24A G63A	0.658
G23C U32A C49U	≤ 0.5
C24G A40C U64A A65C	≤ 0.5
C24A A43G U54C	0.606
C24A U35G A65C	≤ 0.5
C24A G44C U59A	≤ 0.5
C24G A57U G67C	0.612
C24A C29G G51C U54A	≤ 0.5
C24A C29U A36U C55U	≤ 0.5
C24A C46G U59C C62G	0.617
C24A C46G U59C C62U	≤ 0.5
C24G A57U G58A A65U	≤ 0.5
G23C U32A C49A U54G	≤ 0.5
C24A C34U G41A	≤ 0.5
G23U A42C	0.74

Variant	yeast fitness
C24A C55G	0.545
C24G C29G G67A	0.57
C24G C27U G51C U64A	≤ 0.5
C24A U32G A37G	≤ 0.5
C24A C27G C29G G52C	0.996
C24G C27G A40C U47A	≤ 0.5
C24G C29G	≤ 0.5
C24G C29U	0.521
C24G	0.609
C24A	0.747
C24A C29U A37U C60A C66U	≤ 0.5
C24G C29A A43U	≤ 0.5
C24A A69C	0.724
C24A A69U	0.752
C24A C31A C33A C60A	≤ 0.5
C24A A37C G38A A65G C66U	≤ 0.5
G23U A40G	0.682
C24A C30U U64G	≤ 0.5
C24G A57U A69C	≤ 0.5
C24A C31U A42C A65C	≤ 0.5
C24A G51C G52C	≤ 0.5
C24G A40C G56U	≤ 0.5
C24A C49A	0.577
C24G A43U	0.703

Variant	yeast fitness
C24G A43C	0.543
C24G A43C C62U A65G	≤ 0.5
C24A U54A	0.634
C24G A57G C61A A65C C66U	≤ 0.5
C24A U32C C55A C60U	0.698
C24A U26G A43C C62G G63A C66G	0.514
C24G C29U A42G G51C	≤ 0.5
C24G A37G G52C U64C	0.602
C24A A42G C49U U59G C62A	0.547
C24A G52C A57C	0.561
C24A C31U A42C	0.529
G23C U32C A45U	0.605
C24G C27U G52C	0.566
C24G C27U A43U G52C	≤ 0.5
C24A C62G A70U	0.562
C24G C27A A45C C62G	≤ 0.5
C24A G38A U47A C55G C61U	≤ 0.5
C24A C49G A69C	≤ 0.5
C24A C29G A45G U54A	≤ 0.5
C24A U35G C46U G68A	≤ 0.5
C24G C29G C46G G67C	≤ 0.5
C24A C27U U54C U59C	0.551
C24G C29U G38C	0.62
C24A C31A G63U U64G	≤ 0.5

Variant	yeast fitness
C24G C30A A40C A57G C61U	≤ 0.5
C24A G58C C62U	≤ 0.5
C24G A42G A43U C46U C62U	≤ 0.5
C24A A43C A65G	≤ 0.5
G23U A57G	0.665
C24A A45U	0.57
C24A A45G	0.626
C24A C30U A45G A57U C62U	0.614
C24G A36U U54A	≤ 0.5
C24A C27A U28A C49U C55A	≤ 0.5
C24A U28C A57U	≤ 0.5
C24A A36G A37G A69U	≤ 0.5
C24A A36G A37G A69C	≤ 0.5
C24G A42U A45C	≤ 0.5
C24G A57G	0.524
C24G A57U	0.578
C24A C29G A69G	≤ 0.5
C24A A36C G48C G52C	≤ 0.5
C24A U32G A36U A57C	≤ 0.5
C24G A37G G63C C66G	≤ 0.5
C24A C33G C34U G58C	0.551
G23U C33G G58C	≤ 0.5
C24G C29A G44C C61U	0.787
